Screening data from PubChem.
PAFAH1B2 FP inh: PAFAH1B2 enzyme inhibitors, primary screen, biochemical, fluorescence polarization, human | Platelet-activating factor acetylhydrolase IB subunit alpha2 (Homo sapiens), P68402 | recombinant PAFAH1B2, FP-rhodamine activity probe | inhibition, % at 3.39 µM | actives 1.2% (n = 340,000) | AID 492953, 2010;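 active = inhibition above the mean of all tested compounds plus 3 SD, cut at about 24% in these data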;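 also: 0% = enzyme with DMSO and 100% = wells lacking PAFAH1B2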
Target sequence (P68402 whole entry, looked up): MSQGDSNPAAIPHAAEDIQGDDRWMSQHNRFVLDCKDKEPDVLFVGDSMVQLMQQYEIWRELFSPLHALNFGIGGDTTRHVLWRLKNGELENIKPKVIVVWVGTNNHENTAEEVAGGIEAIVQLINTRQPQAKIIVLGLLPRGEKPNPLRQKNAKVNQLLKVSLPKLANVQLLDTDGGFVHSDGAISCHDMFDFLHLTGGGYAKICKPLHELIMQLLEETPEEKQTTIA
pPAFAH inh: pPAFAH enzyme inhibitors, primary screen, biochemical, fluorescence polarization, human. recombinant pPAFAH, FP-rhodamine probe fluorescence polarization. inhibition, % at 3.39 µM. Platelet-activating factor acetylhydrolase (Homo sapiens), Q13093. AID 463082, 2010. actives 1.5% (n = 330,000);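 active = inhibition above the mean inhibition across the screen plus 3 SD, cut at about 25% in these data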;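 also: inhibitors block binding of the rhodamine activity-based probe so polarization drops; 0% = enzyme with DMSO and 100% = wells lacking pPAFAH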
ARFGAP1 inh: inhibitors of rat ARFGAP1 GAP activity, primary screen, biochemical, fluorescence polarization, GDP tracer. ADP-ribosylation factor GTPase-activating protein 1 (Rattus norvegicus), Q62848. Arfgap1-stimulated ARF1 GTP hydrolysis, GDP FP detection. inhibition, % at 16.5 µM. actives 0.26% (n = 360,000). AID 651572, 2012;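 active = inhibition above a per-plate limit, mean inhibition of low control wells plus 3 SD, cut at about 25% in these data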;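 also: 0% = DMSO wells with enzyme and 100% = wells lacking Arfgap1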
Target sequence (Q62848 1-136 limits assumed): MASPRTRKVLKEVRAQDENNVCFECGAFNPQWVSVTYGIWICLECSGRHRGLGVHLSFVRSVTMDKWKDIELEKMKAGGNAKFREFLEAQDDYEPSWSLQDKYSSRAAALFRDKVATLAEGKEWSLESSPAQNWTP
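Repeats: one replicate per compound; assay system: rat Arfgap1 catalytic domain, aa 1-136; times: enzyme reaction 120 min at 25 °C after 20 min preincubation; detection: FP of antibody-bound GDP Alexa 633 tracer, ex 620/em 688 nm; benchmarks: high control wells lacking Arfgap1, low control full reaction with DMSO; reagent: human ARF1(Δ1-17)-GTP substrate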
PAFAH1B3 FP inh: PAFAH1B3 enzyme inhibitors, primary screen, biochemical, fluorescence polarization, human; inhibition, % at 3.39 µM; recombinant PAFAH1B3, FP-rhodamine probe; actives 0.28% (n = 340,000); Platelet-activating factor acetylhydrolase IB subunit alpha1 (Homo sapiens), Q15102;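 active = inhibition above the screen-wide average of all tested compounds plus 3 SD, cut at about 25% in these data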;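 also: 0% = enzyme with DMSO only and 100% = wells lacking PAFAH1B3 protein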
ASAP1 inh: inhibitors of human ASAP1 ArfGAP activity, primary screen, biochemical, fluorescence polarization; Arf-GAP with SH3 domain, ANK repeat and PH domain-containing protein 1 (Homo sapiens), …; ASAP1-stimulated ARF1 GTP hydrolysis, GDP FP detection; AID 624377, 2012; actives 0.19% (n = 360,000); inhibition, % at 16.5 µM; in the data active = inhibition above about 25%;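 also: 0% = vehicle with enzyme and substrate and 100% = no enzyme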
PAFAH2 FP inh: PAFAH2 enzyme inhibitors, primary screen, biochemical, fluorescence polarization, human. Platelet-activating factor acetylhydrolase 2, cytoplasmic (Homo sapiens), Q99487. recombinant PAFAH2, FP-rhodamine activity probe. inhibition, % at 3.39 µM. actives 0.99% (n = 340,000). AID 492956, 2010;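 active = inhibition above the mean over all tested compounds plus 3 SD, cut at about 30% in these data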;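 also: inhibitors block probe labeling of enzyme so polarization drops; 0% = enzyme with DMSO and 100% = wells lacking PAFAH2 protein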
Starred values were filed as active, the others as inactive; nt = no result shown. In the library only some 2.8% were active in any assay of this set; here they are far more common.

SMILES	PAFAH1B2 FP inh	pPAFAH inh	ARFGAP1 inh	PAFAH1B3 FP inh	ASAP1 inh	PAFAH2 FP inh
CCCCC(c1nc2ccccc2[nH]1)n1c(=O)c(-c2ccccc2)nc2cc(C)c(C)cc21 (stereo unspecified)	nt	nt	-3	nt	15	nt
Cc1ccc(SCCC(=O)OCn2nnc3ccccc3c2=O)cc1	22	13	5	2	5	3
COC(CN(C)C(=O)C1CCC(CNS(=O)(=O)c2ccccc2)CC1)OC (stereo unspecified)	5	8	-9	3	15	1
O=C1c2cccc3c(O)ccc(c23)C(=O)N1Cc1ccccc1	26*	31*	9	35*	13	50*
COc1ccc(NC(=O)[C@@H]2CCCN2C(=O)c2cccs2)cc1S(=O)(=O)N1CCCCC1	5	-2	3	-4	2	0
O=C(Nc1c(C(=O)O)[nH]c2ccccc12)NC1CCCCC1	27*	11	12	-3	6	45*
COc1c(-c2ccc(O)cc2)oc2cc(O)cc(O)c2c1=O	-2	14	-8	3	4	2
COc1ccc(NS(=O)(=O)c2cccc(C(=O)NNC(=O)CNC(=O)c3cccc(C)c3)c2)cc1	0	34*	7	7	-8	-6
O=C1N[C@@H](Cc2c[nH]c3ccccc23)COC(=O)[C@@H](Cc2ccc(F)cc2)CC/C=C/C[C@@H]1CC(=O)N(CCO)Cc1ccccc1	34*	13	16	1	-7	-1
Cc1cc(NC(=O)CSc2nnc(-c3ccc([N+](=O)[O-])cc3)o2)no1	5	3	1	2	13	8
O=C(C[n+]1ccc2ccccc2c1)c1cccc2ccccc12	-4	5	-3	2	-9	3
CNC(=O)c1cc(S(=O)(=O)Nc2ccc(C)cc2C)ccc1C	-3	30*	8	3	2	0
COc1ccc(C(=O)NCCCCNC(=O)c2ccc(OC)c(OC)c2)cc1OC	1	-4	0	6	0	-2
CCCN(CCC)c1nc(Cl)nc(NCc2ccco2)n1	-2	26*	7	8	19	0
CCN1CCN(c2cc(N3CCN(C(=O)c4ccco4)CC3)c3c4c(onc24)-c2ccccc2C3=O)CC1	1	27*	nt	-3	nt	-19
O=C(/C=C/c1ccc(S(=O)(=O)NCc2ccco2)cc1)NCc1ccccc1Cl	7	32*	-1	4	-5	-4
CC1(C(=O)NCc2ccc(Cl)cc2)CCN1C(=O)c1cccc(F)c1 (stereo unspecified)	nt	nt	11	nt	-9	nt
c1ccc2c(-c3ccc(OCCN4CCCCC4)cc3)c(-c3ccsc3)sc2c1	1	2	0	3	-7	-3
COCCNC(=O)c1ccc(N2CC3CC(C2)c2cccc(=O)n2C3)c(NC(=O)c2cc(OC)cc(OC)c2)c1 (stereo unspecified)	-4	4	2	7	-8	4
Cc1cc(=O)n2nc(N3CCCC(C(=O)NCCc4ccc(Cl)cc4)C3)sc2n1 (stereo unspecified)	7	9	3	2	0	8
COc1ccc(S(=O)(=O)N[C@H]2CC[C@H](CCNC(=O)c3ccccc3F)O[C@@H]2CO)cc1	nt	nt	-12	nt	5	nt
O=C(COC(=O)C12CC3CC(CC(Br)(C3)C1)C2)Nc1cccc(S(=O)(=O)N2CCOCC2)c1	31*	1	-5	2	-2	2
CC1CCCC(NC(=O)COC(=O)c2ccccc2NC(=O)c2ccco2)C1C (stereo unspecified)	-5	3	-1	3	0	-10
